Measurements taken from ChEMBL document CHEMBL4190221, “Inhibition of Proliferation of Vascular Smooth Muscle Cells by Cucurbitanes from Momordica charantia” (J Nat Prod, 2017).
Calls of active or inactive are those of the source. The calls are words filed in the database; no cut-off is given here.

Tests used:
[1] = test system: VSMC; assay: Cytotoxicity against Sprague-Dawley rat VSMC assessed as decrease in cell viability at 5 to 10 uM after 24 hrs by MTT assay; format: cell-based
Summary of the method: (§1)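 Primary aortic smooth muscle cells from Sprague-Dawley rats, passages 7–10, grown in DMEM/10% FBS at 37 °C and seeded at 3.0 × 10^4 cells/mL. Cells were serum-starved 24 h, then exposed to compound for 24 h alongside a 0.1% DMSO control and a digitonin 100 μg/mL cytotoxicity control. MTT 5 mg/mL was added for 2 h, formazan taken up in DMSO, and OD read at 565 nm. Four independent experiments, each in triplicate.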

[2] = test system: VSMC; assay: Inhibition of PDGF-induced Sprague-Dawley rat VSMC proliferation at 5 to 10 uM pretreated for 2 hrs followed by PDGF stimulation measured after 24 hrs by MTT assay; format: functional, cell-based
Summary of the method: (§2)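 Rat aortic VSMCs (Sprague-Dawley, passages 7–10) were seeded at 3.0 × 10^4 cells/mL, grown 24 h in DMEM/10% FBS, then serum-starved 24 h. Compound was added 2 h before PDGF 25 ng/mL, followed by 24 h more incubation. Paclitaxel 1 μM served as positive control. MTT read-out at 565 nm. Four independent experiments in triplicate, compared against PDGF-stimulated cells.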

[3] = test system: VSMC; assay: Inhibition of PDGF-induced Sprague-Dawley rat VSMC proliferation at 10 uM pretreated for 2 hrs followed by PDGF stimulation measured after 24 hrs by MTT assay relative to control; format: functional; summary of the method: as §2
[4] = test system: VSMC; assay: Cytotoxicity against Sprague-Dawley rat VSMC assessed as decrease in cell viability at >5 uM after 24 hrs by MTT assay; format: cell-based; summary of the method: as §1
[5] = test system: VSMC; assay: Cytotoxicity against Sprague-Dawley rat VSMC assessed as decrease in cell viability at 0.5 to 1 uM after 24 hrs by MTT assay; format: cell-based; summary of the method: as §1

Structure (SMILES)	Activity [1]	inhibition [2]	inhibition at 10 µM [3]	Activity [4]	Activity [5]
COC(C)(C)/C=C/C[C@@H](C)[C@H]1CC[C@@]2(C)[C@@H]3[C@@H](O)C=C4[C@@H](CC[C@H](OC(=O)CC(=O)O)C4(C)C)[C@]3(C=O)CC[C@]12C	Non-Toxic	Active			
CO[C@H]1O[C@]23C=C[C@@H]4[C@@]1(CC[C@]1(C)[C@@H]([C@H](C)C/C=C/C(C)(C)OC)CC[C@@]41C)[C@@H]2CC[C@H](OC(=O)CC(=O)O)C3(C)C	Non-Toxic		72.4%		
CO[C@H]1O[C@]23C=C[C@@H]4[C@@]1(CC[C@]1(C)[C@@H]([C@H](C)C/C=C/C(C)(C)OC)CC[C@@]41C)[C@@H]2CC[C@H](OC(=O)C(=O)O)C3(C)C	Non-Toxic				
C[C@H](C/C=C/C(C)(C)O)[C@H]1CC[C@@]2(C)[C@@H]3[C@@H](O)C=C4[C@@H](CC[C@H](OC(=O)CC(=O)O)C4(C)C)[C@]3(C=O)CC[C@]12C	Non-Toxic	Active			
C[C@H](C/C=C/C(C)(C)O)[C@H]1CC[C@@]2(C)[C@@H]3C=C[C@@]45OC(=O)[C@]3(CC[C@]12C)[C@@H]4CC[C@H](O[C@@H]1O[C@H](CO)[C@@H](O)[C@@H](O)[C@H]1O)C5(C)C	Non-Toxic	Active			
COC(C)(C)/C=C/C[C@@H](C)[C@H]1CC[C@@]2(C)[C@@H]3C=C[C@@]45OC(=O)[C@]3(CC[C@]12C)[C@@H]4CC[C@H](OC(=O)CC(=O)O)C5(C)C				Toxic	Non-Toxic
CO[C@H](C=C(C)C)C[C@@H](C)[C@H]1CC[C@@]2(C)[C@@H]3[C@@H](OC)C=C4[C@@H](CC[C@H](OC(=O)CC(=O)O)C4(C)C)[C@]3(C=O)CC[C@]12C	Non-Toxic		67.9%		
